From ChEMBL document CHEMBL1275524, “Activities of antifungal agents against yeasts and filamentous fungi: assessment according to the methodology of the European Committee on Antimicrobial Susceptibility Testing” (2008)
Converted amounts (≈) assume the structure as drawn.

Key:
Format in all cases: functional
Fusarium solani [1] = test: Antifungal activity against Fusarium solani
Nakaseomyces glabratus [2] = test: Antifungal activity against Candida glabrata by EUCAST method
Method in brief: (§1)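 Broth microdilution in flat-bottom plates in RPMI 1640 with 2% glucose; inoculum 0.5 × 105 to 2.5 × 10^5 CFU/ml. MICs were read spectrophotometrically at 24 h. AMB endpoint: ≥90% growth reduction vs drug-free control well. Azole and CPF endpoint: 50% reduction in optical density. MFC was taken as the lowest concentration giving 99% killing.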

[3] = Antifungal activity against Rhizopus microsporus var. oligosporus by EUCAST method
Method in brief: (§2)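 Broth microdilution following the EUCAST reference procedure for spore-forming moulds, in flat-bottom plates with RPMI 1640 plus 2% glucose. Inoculum was 2 × 10^5 to 5 × 10^5 CFU/ml. MICs were read visually at 24 and 48 h as 100% growth reduction versus a drug-free control for polyenes and azoles. MEC was used for caspofungin. Tests were run in duplicate and repeated twice.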

Curvularia australiensis = test: Antifungal activity against Bipolaris australiensis by EUCAST method
Method in brief: (§3)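 Dematiaceous fungi were tested by the EUCAST spore-forming mold reference procedure: flat-bottom microdilution plates, RPMI 1640 plus 2% glucose, inoculum 2 × 105 to 5 × 10^5 CFU/ml. Endpoints were read visually at 24 and 48 h. Polyenes and azoles: 100% growth reduction vs drug-free control. CPF: minimum effective concentration. Run in duplicate and repeated twice.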

Trichosporon asahii [4] = test: Antifungal activity against Trichosporon asahii
Method in brief: (§4)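 Nonfermentative yeasts were tested by the EUCAST microdilution recommendations with one change: plates were sealed and agitated at 350 rpm and 30°C for 48 h.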

Mucor hiemalis [5] = test: Antifungal activity against Mucor hiemalis by EUCAST method
Mucor hiemalis [6] = test: Antifungal activity against Mucor hiemalis
Fusarium solani [7] = test: Antifungal activity against Fusarium solani by EUCAST method
Aspergillus fumigatus [8] = test: Antifungal activity against Aspergillus fumigatus by EUCAST method
Sporothrix schenckii = test: Antifungal activity against Sporothrix schenckii by EUCAST method; method in brief: as §2
Rhizomucor [9] = test: Antifungal activity against Rhizomucor species
Scedosporium apiospermum [10] = test: Antifungal activity against Scedosporium apiospermum by EUCAST method; method in brief: as §2
Scedosporium apiospermum [11] = test: Antifungal activity against Scedosporium apiospermum; method in brief: as §2
[12] = Antifungal activity against Rhinocladiella aquaspersa by EUCAST method; method in brief: as §3
Rhizomucor [13] = test: Antifungal activity against Rhizomucor species by EUCAST method; method in brief: as §2
Rhizopus arrhizus [14] = test: Antifungal activity against Rhizopus oryzae by EUCAST method; method in brief: as §2
Candida albicans [15] = test: Antifungal activity against Candida albicans by EUCAST method; method in brief: as §1
Aspergillus fumigatus [16] = test: Antifungal activity against Aspergillus fumigatus
Aspergillus niger = test: Antifungal activity against Aspergillus niger by EUCAST method
Mucor [17] = test: Antifungal activity against Mucor species by EUCAST method
Curvularia lunata = test: Antifungal activity against Curvularia lunata by EUCAST method; method in brief: as §3
Candida tropicalis = test: Antifungal activity against Candida tropicalis by EUCAST method; method in brief: as §1
Trichosporon asahii [18] = test: Antifungal activity against Trichosporon asahii by EUCAST method; method in brief: as §4
Nakaseomyces glabratus [19] = test: Antifungal activity against Candida glabrata; method in brief: as §1
[20] = tested on: Meyerozyma guilliermondii; test: Antifungal activity against Candida guilliermondii; method in brief: as §1
Candida parapsilosis = test: Antifungal activity against Candida parapsilosis by EUCAST method; settings: Lodderomyces parapsilosis; method in brief: as §1
Cunninghamella = test: Antifungal activity against Cunninghamella species
Clavispora lusitaniae = test: Antifungal activity against Candida lusitaniae; method in brief: as §1
Penicillium sp. = test: Antifungal activity against Penicillium species by EUCAST method
[21] = Antifungal activity against Rhinocladiella aquaspersa; method in brief: as §3
Aspergillus flavus = test: Antifungal activity against Aspergillus flavus by EUCAST method
Lichtheimia corymbifera = test: Antifungal activity against Absidia corymbifera
Mucor [22] = test: Antifungal activity against Mucor species
Rhizopus arrhizus [23] = test: Antifungal activity against Rhizopus oryzae; method in brief: as §2
Trichosporon inkin = test: Antifungal activity against Trichosporon inkin; method in brief: as §4
Candida albicans [24] = test: Antifungal activity against Candida albicans; method in brief: as §1

C[C@@H]1[C@H](O)[C@@H](C)/C=C/C=C/C=C/C=C/C=C/C=C/C=C/[C@H](O[C@@H]2O[C@H](C)[C@@H](O)[C@H](N)[C@@H]2O)C[C@@H]2O[C@](O)(C[C@@H](O)C[C@@H](O)[C@H](O)CC[C@@H](O)C[C@@H](O)CC(=O)O[C@H]1C)C[C@H](O)[C@H]2C(=O)O [AMPHOTERICIN B]
MFC (Fusarium solani [1]): > 8 µg/mL | MIC (Nakaseomyces glabratus [2]): 0.41 µg/mL (≈ 0.444 µM) | MIC [3]: 1 µg/mL (≈ 1.08 µM) | MIC (Curvularia australiensis): 1 µg/mL (≈ 1.08 µM) | MFC (Trichosporon asahii [4]): 4 µg/mL (≈ 4.33 µM) | MIC (Mucor hiemalis [5]): 0.86 µg/mL (≈ 0.931 µM) | MFC (Mucor hiemalis [6]): 1 µg/mL (≈ 1.08 µM) | MIC (Fusarium solani [7]): 1 µg/mL (≈ 1.08 µM) | MIC (Aspergillus fumigatus [8]): 0.69 µg/mL (≈ 0.747 µM) | MIC (Sporothrix schenckii): 2.5 µg/mL (≈ 2.71 µM) | MFC (Rhizomucor [9]): 1 µg/mL (≈ 1.08 µM) | MIC (Scedosporium apiospermum [10]): 2.66 µg/mL (≈ 2.88 µM) | MFC (Scedosporium apiospermum [11]): > 8 µg/mL | MIC [12]: 1 µg/mL (≈ 1.08 µM) | MIC (Rhizomucor [13]): 0.58 µg/mL (≈ 0.628 µM) | MIC (Rhizopus arrhizus [14]): 3 µg/mL (≈ 3.25 µM) | MIC (Candida albicans [15]): 0.12 µg/mL (≈ 0.13 µM) | MFC (Aspergillus fumigatus [16]): 0.5 µg/mL (≈ 0.541 µM) | MIC (Aspergillus niger): 1 µg/mL (≈ 1.08 µM) | MIC (Mucor [17]): 0.73 µg/mL (≈ 0.79 µM) | MIC (Curvularia lunata): 0.75 µg/mL (≈ 0.812 µM) | MIC (Candida tropicalis): 0.38 µg/mL (≈ 0.411 µM) | MIC (Trichosporon asahii [18]): 1.5 µg/mL (≈ 1.62 µM) | MFC (Nakaseomyces glabratus [19]): 0.5 µg/mL (≈ 0.541 µM) | MFC [20]: 2 µg/mL (≈ 2.16 µM) | MIC (Candida parapsilosis): 0.3 µg/mL (≈ 0.325 µM) | MFC (Cunninghamella): > 8 µg/mL | MFC (Clavispora lusitaniae): 4 µg/mL (≈ 4.33 µM) | MIC (Penicillium sp.): 0.75 µg/mL (≈ 0.812 µM) | MFC [21]: 1 µg/mL (≈ 1.08 µM) | MIC (Aspergillus flavus): 1.51 µg/mL (≈ 1.63 µM) | MFC (Lichtheimia corymbifera): 1 µg/mL (≈ 1.08 µM) | MFC (Mucor [22]): 1 µg/mL (≈ 1.08 µM) | MFC (Rhizopus arrhizus [23]): 4 µg/mL (≈ 4.33 µM) | MFC (Trichosporon inkin): 1 µg/mL (≈ 1.08 µM) | MFC (Candida albicans [24]): 2 µg/mL (≈ 2.16 µM)
